Reference: publication PMC5224883 (Chemistry (Weinheim an der Bergstrasse, Germany), 2016)

How the values were obtained:
[1] = Cyclic voltammetry of copper acetate complexes; assay type: physicochemical; settings: 1 mM in acetonitrile, 0.1 M TBAPF6, 200 mV/s, vs SHE
How it was run: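 Working electrode was a Pt button, with a Pt-wire counter electrode and an Ag-wire pseudo-reference electrode. Tests were run under N2. Potentials were referenced to SHE using ferrocene as an internal standard (+0.400 V versus SHE). Samples were Cu2+ acetate complexes.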

CXCR4 = CXCR4 (Homo sapiens, UniProt P61073); assay: Chemokine-induced calcium signalling assay; assay type: cell-based; settings: read-out: Ca^2+ flux IC50 CXCR4; CXCR4-positive U87 cell line, CXCL12 (SDF-1) induced Ca^2+ signalling, triplicate average
Sequence of CXCR4 (P61073 whole entry): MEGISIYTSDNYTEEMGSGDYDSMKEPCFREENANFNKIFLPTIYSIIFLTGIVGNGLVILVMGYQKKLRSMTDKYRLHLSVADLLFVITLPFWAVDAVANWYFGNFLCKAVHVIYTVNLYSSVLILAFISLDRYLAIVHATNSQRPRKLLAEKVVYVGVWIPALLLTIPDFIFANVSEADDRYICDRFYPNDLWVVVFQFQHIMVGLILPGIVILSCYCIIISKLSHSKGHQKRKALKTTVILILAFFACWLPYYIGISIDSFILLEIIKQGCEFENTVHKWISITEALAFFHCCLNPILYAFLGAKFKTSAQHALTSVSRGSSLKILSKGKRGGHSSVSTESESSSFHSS

Eox (Cu^2+/3+) [1]: +1.516 V
Ered (Cu^2+/+) [1]: −0.641 V
Eox (^Cu+/2+) ([1]; return oxidation): −0.156 V
IC50 (CXCR4): 156 nM
Structure (SMILES): CC(=O)[O-].[Cu+2].c1ccc(CN2CCCN3CCN(CCCN(Cc4ccccc4)CC3)CC2)cc1 [[Cu5(OAc)]^+]
